According to ChEMBL document CHEMBL1944523, “Benzimidazolones: a new class of selective peroxisome proliferator-activated receptor γ (PPARγ) modulators” (J Med Chem, 2011):
pIC50: −log10 of the molar value. Activity calls are given as the source filed them. The calls are words filed in the database; no cut-off is given here.

What was measured:
Mus musculus [1] = assay: Toxicity in db/db C57BLKS/J-m +/+ Leprdb mouse assessed as increase in water content of epididymal fat pad at 10 to 30 mg/kg, po qd for 10 days measured on day 11 by vaccum drying method; type: organism-based; design: dose 10-30 mg/kg, route oral; settings: in vivo, 240 h
Summary of the method: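 Male db/db mice, seven per group, gavaged daily in 0.25% methylcellulose; after day 11 dosing epididymal fat pads excised, weighed, vacuum centrifugal-dried over 24 h, reweighed to give water content; mean of seven determinations.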

[2] = Oral bioavailability in rat at 2 mg/kg by LC-MS/MS analysis; type: ADME, organism-based; settings: in vivo
Summary of the method: (§1)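 Rat pharmacokinetics: 2 mpk oral in 5% methylcellulose, 0.5 mpk iv in ethanol/PEG400/water (1/4/5). Blood sampled at set intervals; plasma acidified with 0.5 M formate buffer pH 3.0, acetonitrile-precipitated, quantified by LC−MS−MS against spiked control-plasma calibration curves.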

[3] = Half life in rat at 0.5 mg/kg, iv and 2 mg/kg, po by LC-MS/MS analysis; type: ADME, organism-based; settings: in vivo; summary of the method: as §1
Mus musculus [4] = assay: Antidiabetic activity in db/db C57BLKS/J-m +/+ Leprdb mouse assessed as reduction of glucose level at 3 mg/kg, po qd for 10 days measured on 11 relative to control; type: functional; design: scale not given: the % may be the effect or the level left
Summary of the method: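 Male db/db (C57BLKS/J-m +/+Leprdb) mice, 12−13 weeks old, seven per group, chow and water freely available; once-daily oral gavage in 0.25% methylcellulose vehicle for 11 days. Tail blood drawn just before next dose on days 0, 4, 7 and 11 for plasma glucose. Value is percent correction versus vehicle control; mean of n = 7; rosiglitazone 10 mpk positive control.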

[5] = target: T1, Peroxisome proliferator-activated receptor delta (Homo sapiens, UniProt Q03181); assay: Binding affinity to PPARdelta by scintillation proximity assay
T1 sequence (Q03181 whole entry): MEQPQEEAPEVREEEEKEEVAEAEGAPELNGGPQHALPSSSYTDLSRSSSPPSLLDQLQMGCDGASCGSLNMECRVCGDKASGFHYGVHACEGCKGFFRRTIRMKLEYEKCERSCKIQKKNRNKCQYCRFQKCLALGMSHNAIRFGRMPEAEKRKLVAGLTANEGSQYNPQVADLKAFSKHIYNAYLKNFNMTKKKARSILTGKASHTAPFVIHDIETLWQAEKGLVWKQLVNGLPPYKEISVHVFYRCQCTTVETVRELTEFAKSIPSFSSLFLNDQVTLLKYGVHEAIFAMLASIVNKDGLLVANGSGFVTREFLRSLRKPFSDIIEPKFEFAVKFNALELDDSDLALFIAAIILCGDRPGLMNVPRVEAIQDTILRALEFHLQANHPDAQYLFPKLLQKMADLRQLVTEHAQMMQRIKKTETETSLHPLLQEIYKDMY
Summary of the method: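 Scintillation proximity binding assay on PPAR receptors giving IC50; mean of three determinations.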

Rattus norvegicus [6] = assay: Toxicity in obese insulin resistant Zucker fa/fa rat assessed as increase in plasma volume at >= 10 mg/kg; settings: in vivo, 100 mg/kg
Cytochrome P450 2C9 = Cytochrome P450 2C9 (Homo sapiens, UniProt P11712); assay: Inhibition of CYP2C9; type: ADME
[7] = target: T2, Nuclear receptor subfamily 1 group I member 2 (Homo sapiens, UniProt O75469); assay: Induction of PXR up to 10 uM
T2 sequence (O75469 whole entry): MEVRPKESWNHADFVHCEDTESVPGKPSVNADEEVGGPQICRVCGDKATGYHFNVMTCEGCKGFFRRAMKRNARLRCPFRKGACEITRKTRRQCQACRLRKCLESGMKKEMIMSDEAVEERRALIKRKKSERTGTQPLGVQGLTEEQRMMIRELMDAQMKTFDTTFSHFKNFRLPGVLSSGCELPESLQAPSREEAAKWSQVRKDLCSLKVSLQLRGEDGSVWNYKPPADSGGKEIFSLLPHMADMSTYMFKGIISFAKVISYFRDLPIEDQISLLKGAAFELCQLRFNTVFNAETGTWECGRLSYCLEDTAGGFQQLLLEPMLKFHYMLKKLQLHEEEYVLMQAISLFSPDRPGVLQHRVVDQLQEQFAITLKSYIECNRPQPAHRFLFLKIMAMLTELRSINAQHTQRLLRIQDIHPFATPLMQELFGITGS

Cytochrome P450 3A4 = Cytochrome P450 3A4 (Homo sapiens, UniProt P08684); assay: Inhibition of CYP3A4; type: ADME
COS-1 = assay: Binding affinity to human PPARgamma LBD Y473A mutant expressed in COS1 cells co-expressing GAL4 by scintillation proximity assay; type: cell-based
Rattus norvegicus [8] = assay: Antidiabetic activity in obese insulin resistant Zucker fa/fa rat assessed as decrease in free fatty acids level in plasma at 0.1 to 100 mg/kg qd for 7 days; type: functional, organism-based
Summary of the method: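 Obese insulin-resistant Zucker fa/fa rats (n = 8) dosed daily for 7 days with vehicle or compound. Tail-nick blood taken 1 day before dosing and 1 day after the seventh dose; plasma insulin by rat insulin RIA, free fatty acids and triglyceride by enzymatic kits per manufacturer instructions.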

Rattus norvegicus [9] = assay: Plasma clearance in rat at 0.5 mg/kg, iv and 2 mg/kg, po by LC-MS/MS analysis; type: ADME, organism-based; settings: in vivo; summary of the method: as §1
Cytochrome P450 2C8 = target: T3, Cytochrome P450 2C8 (Homo sapiens, UniProt P10632); assay: Inhibition of CYP2C8; type: ADME
T3 sequence (P10632 whole entry): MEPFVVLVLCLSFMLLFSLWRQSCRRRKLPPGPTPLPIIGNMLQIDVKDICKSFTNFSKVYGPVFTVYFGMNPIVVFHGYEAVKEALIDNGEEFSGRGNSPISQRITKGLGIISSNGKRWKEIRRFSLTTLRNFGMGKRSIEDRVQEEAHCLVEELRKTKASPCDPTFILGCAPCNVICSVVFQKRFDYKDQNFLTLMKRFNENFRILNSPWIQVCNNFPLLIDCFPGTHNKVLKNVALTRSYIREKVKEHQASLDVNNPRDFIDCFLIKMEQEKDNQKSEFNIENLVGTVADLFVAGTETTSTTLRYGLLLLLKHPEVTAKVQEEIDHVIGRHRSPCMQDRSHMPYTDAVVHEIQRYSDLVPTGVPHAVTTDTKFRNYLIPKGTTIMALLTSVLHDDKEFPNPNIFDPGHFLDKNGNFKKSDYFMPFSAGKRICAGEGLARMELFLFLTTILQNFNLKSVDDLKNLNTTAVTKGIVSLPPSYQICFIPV

Chain of Cytochrome P450 2C9 (P11712 whole entry): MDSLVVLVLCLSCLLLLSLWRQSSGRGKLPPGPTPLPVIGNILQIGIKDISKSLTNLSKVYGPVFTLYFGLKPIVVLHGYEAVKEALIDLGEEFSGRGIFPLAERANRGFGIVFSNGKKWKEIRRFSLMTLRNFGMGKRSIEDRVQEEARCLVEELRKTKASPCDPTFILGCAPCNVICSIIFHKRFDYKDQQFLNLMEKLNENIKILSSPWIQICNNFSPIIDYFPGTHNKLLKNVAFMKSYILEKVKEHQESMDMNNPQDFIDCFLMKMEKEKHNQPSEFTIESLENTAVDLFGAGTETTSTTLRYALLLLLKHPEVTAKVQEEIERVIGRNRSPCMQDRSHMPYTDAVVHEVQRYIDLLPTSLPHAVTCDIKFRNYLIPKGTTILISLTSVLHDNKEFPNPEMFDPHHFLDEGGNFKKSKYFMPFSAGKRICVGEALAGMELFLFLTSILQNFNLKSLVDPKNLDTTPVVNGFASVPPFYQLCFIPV
Chain of Cytochrome P450 3A4 (P08684 whole entry, the tested form may be a part): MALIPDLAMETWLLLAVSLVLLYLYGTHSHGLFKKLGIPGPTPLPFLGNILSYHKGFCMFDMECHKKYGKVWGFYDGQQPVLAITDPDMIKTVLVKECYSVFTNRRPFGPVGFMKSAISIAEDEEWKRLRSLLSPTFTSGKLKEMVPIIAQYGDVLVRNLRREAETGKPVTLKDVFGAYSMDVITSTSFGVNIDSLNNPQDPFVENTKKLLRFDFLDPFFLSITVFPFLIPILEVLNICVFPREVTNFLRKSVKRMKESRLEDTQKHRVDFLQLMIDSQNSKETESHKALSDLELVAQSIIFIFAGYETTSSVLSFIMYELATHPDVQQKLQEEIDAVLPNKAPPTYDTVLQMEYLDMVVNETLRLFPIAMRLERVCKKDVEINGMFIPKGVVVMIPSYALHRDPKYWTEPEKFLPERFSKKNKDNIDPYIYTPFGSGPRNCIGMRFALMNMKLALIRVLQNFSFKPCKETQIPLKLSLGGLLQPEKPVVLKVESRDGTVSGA

## COc1ccc2c(-n3c(=O)n(Cc4cccc([C@@]5(C)OC(=O)NC5=O)c4)c4ccccc43)noc2c1
Mus musculus [1]
  Activity: Non-toxic
[2]
  bioavailability: 87%
[3]
  half-life: 4.2 h
Mus musculus [4]
  Activity: 49%
[5]
  pIC50: < 4.30
Rattus norvegicus [6]
  Activity: Toxic
Cytochrome P450 2C9
  pIC50: 5.70
[7]
  Activity: Not Active
Cytochrome P450 3A4
  pIC50: 4.66
COS-1
  Activity: Active
Rattus norvegicus [8]
  Activity: Active
Rattus norvegicus [9]
  clearance: 5.5 mL/min/kg
Cytochrome P450 2C8
  pIC50: 5.00
